Assay results from different studies.
Compare with care: the assays were run in different laboratories.
Target: Kappa-type opioid receptor (OPRK1, Homo sapiens, UniProt P41145)
Observed: ligand displacement
Tested at: 10 µM

CCc1ccccc1C(=O)Nc1n[nH]c2c(C)c(F)c(C3C(C#N)=C(C)N(C)C(C)=C3C#N)cc12 — inhibition: 16.1%
C[C@H](C(=O)N[C@H]1COc2ccccc2[C@@H]1S(C)(=O)=O)c1ccc(F)cc1 — inhibition: 1%
C[C@@H]1N=C(c2ccccc2F)c2cc(Br)ccc2-n2cnc(C(=O)O)c21 — inhibition (radioligand): 62.8%
c1ccc(C(NCCNC(c2ccccc2)c2ccccc2)c2ccccc2)cc1 — inhibition: 88%
COCc1c(-c2cc3cc(C)cc(OC)c3s2)c2c(N)ncnn2c1CN1CCNC(=O)C1 — inhibition (radioligand): 17%
CC(C)N1CCC[C@H]1CNC(=O)c1cn(C2CCCC2)c(=O)c2c1c1ccccc1n2C — inhibition (radioligand): 5%
Clc1ccc2c(C3CCN(CCc4c[nH]c5ccccc45)CC3)c[nH]c2c1 — inhibition (radioligand): 79%
COc1ccc(C(=O)NCc2cc(C(C)C)no2)cc1OC1CCN(C)CC1 — inhibition (radioligand): 22%
C[C@@H]1C[C@H]2O[C@@H]2/C=C\C=C\C(=O)Cc2c(Cl)c(O)cc(O)c2C(=O)O1 — inhibition (radioligand; cell membranes): -56%
c1ccc(C2CCN(c3cnc4c(N5CCOCC5)nccn34)CC2)cc1 — inhibition: 6.44%
